Hits are enriched below; roughly 6.8% of the tested compounds scored in any of these assays.
M1 antag – M1 muscarinic receptor (rat) antagonism. P08482. CHO-M1 cells, Fluo-4 calcium, ACh EC80 antagonist mode; stronger effect = lower value. B-score at 10 µM. 3.4% of 64,000 active;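 active means calcium fluorescence response, raw or row-and-column corrected B-score, differing from the plate sample mean either way at a set confidence level, mostly lower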
Cdc25B inh – inhibitors of human Cdc25B phosphatase | P30305 | recombinant Cdc25B, OMFP fluorescence Ex485/Em525 | inhibition, %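 (compounds tested at 10 µM final in the well)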 | 0.1% of 65,000 active; in the data active means inhibition above about 50%
Target sequence (P30305 whole entry, looked up): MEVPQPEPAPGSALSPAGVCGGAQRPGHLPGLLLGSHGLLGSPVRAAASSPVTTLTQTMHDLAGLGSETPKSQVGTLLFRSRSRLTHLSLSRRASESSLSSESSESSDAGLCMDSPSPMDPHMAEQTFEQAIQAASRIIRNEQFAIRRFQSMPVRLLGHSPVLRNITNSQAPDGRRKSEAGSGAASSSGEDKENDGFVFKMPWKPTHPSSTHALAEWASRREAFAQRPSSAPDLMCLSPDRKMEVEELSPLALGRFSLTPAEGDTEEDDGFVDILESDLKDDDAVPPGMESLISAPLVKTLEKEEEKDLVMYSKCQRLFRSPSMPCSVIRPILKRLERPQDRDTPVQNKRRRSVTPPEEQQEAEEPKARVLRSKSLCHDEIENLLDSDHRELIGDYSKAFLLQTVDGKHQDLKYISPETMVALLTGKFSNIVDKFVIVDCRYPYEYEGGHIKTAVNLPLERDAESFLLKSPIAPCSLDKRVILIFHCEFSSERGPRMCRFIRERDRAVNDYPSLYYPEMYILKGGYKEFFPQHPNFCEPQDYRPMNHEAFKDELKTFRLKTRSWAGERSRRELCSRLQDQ
Her2 expr inh – inhibitors of human Her2 kinase expression | P04626 | SKBR-3 HER2 protein level, AlphaScreen, 18-24 h; stronger effect = lower value | HER2 level % of control, % at 10 µM | 0.69% of 65,000 active | AID 645;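 active means HER2 level under 5% of the carrier-only control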;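 further: 100% = DMSO carrier and 0% = 500 nM PU-H71 HSP90 inhibitor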
HEK293 NFkB inh – inhibitors of the PMA/ionomycin-induced NF-kB reporter in HEK293 cells. HEK-293 NF-kB luciferase reporter, luminescence. inhibition, % at 3 µM. 0.21% of 62,000 active;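 active means inhibition above the mean of all tested compounds plus 3 SD, cut at about 40% in these data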;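 further: 0% = stimulated DMSO wells and 100% = 10 µM reference inhibitor 5653914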
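System: NF-kB luciferase reporter HEK-293 cells | Replication: Single test | Control set: DMSO vs reference inhibitor | Evaluation: % inhibition | Schedule: 1 h pretreatment, 16 h stimulation, 37 °C | Probe or stimulus: PMA with ionomycin | Compound dosing: One dose, 3 µM | Detection: Luciferase luminescence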
MKP-1 inh – human dual specificity phosphatase 1 inhibition; P28562; recombinant MKP-1, OMFP hydrolysis fluorescence; inhibition, %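 (compounds tested at a single concentration somewhere between 10 and 100 µM)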; 0.15% of 65,000 active;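 active means inhibition above about 50%, limit read from the data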;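 further: 0% = DMSO max control wells and 100% = wells with enzyme stopped by NaOH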
M1 agonist – M1 muscarinic receptor agonism; CHO-M1 cells, Fluo-4 calcium fluorescence, agonist mode; stronger effect = higher value; B-score at 10 µM; 3% of 64,000 active; AID 626;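 active means fluorescence rise, raw or as B-score row- and column-corrected plate score, outside the 99.7% band of its plate's samples, either direction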
The depositor's hits bear a star; . = not tested or not shown.

SMILES	M1 antag	Cdc25B inh	Her2 expr inh	HEK293 NFkB inh	MKP-1 inh	M1 agonist
COc1ccc(-n2c(SCC(=O)Nc3nccs3)nc3c(c2=O)SC(C)C3)cc1 (configuration not stated)	0.818*	-7.0	99.7	11.9	7.2	0.0173
COc1cc(C2C3C(=O)N(Cc4ccccc4)C(=O)C3ON2c2ccccc2)cc(OC)c1OC (configuration not stated)	-0.157	-2.0	83.7	14.7	-2.5	0.56
CCOc1cc(N2CCOCC2)c(OCC)cc1NC(=O)c1nc2nccc(C)n2n1	-0.121	-1.0	113.1	19.3	21.8	4.86*
CCCCCC1CCC(C(=O)O)CC1 (configuration not stated)	0.178	-4.4	109.3	12.7	53.7*	-0.347
N=c1c2c(-c3ccccc3)c(-c3ccccc3)n(Cc3ccccc3)c2ncn1CCCn1ccnc1	-0.734	-27.7	3.3*	.	-13.2	0.719
CCOC(=O)c1c(C)noc1CP(=O)(c1ccccc1)c1ccccc1	.	-14.1	138.9	10.4	5.9	.
Cc1ccnc(N2CCN(c3cc(C)c(C#N)c4nc5ccccc5n34)CC2)c1	-2.51*	-2.0	115.0	.	8.9	4.32
COc1ccc(/C(O)=C2/C(=O)C(=O)N(CCCN(C)C)C2c2ccco2)cc1Cl (configuration not stated)	-0.727	-26.2	93.5	.	-16.6	35.2*
Cc1ccc(Cl)c(OCC(=O)Nc2ccc3c(c2)OCCO3)c1	-0.308	-6.3	91.5	-17.7	0.6	4.32*
O=C(Nc1nncs1)C1c2ccccc2Oc2ccccc21	-0.505	-10.3	54.1	4.9	-2.7	-0.752
CN1CCN(CCCNC(=O)c2ccc3c(c2)N(Cc2ccccc2)CCS3)CC1	-0.474	-5.0	65.0	6.6	0.8	0.54
Cc1ccc(C)c(N(CC(=O)N(C)C)S(C)(=O)=O)c1	1.26*	-12.4	107.6	-2.2	-4.4	1.45
CSc1nnc2c3ccccc3n(CCc3ccccc3)c2n1	0.473	-3.2	111.2	58.4*	-8.0	-1.29
COc1ccc2c(c1)CCc1c(C(=O)N3CC4(C)CC3CC(C)(C)C4)noc1-2 (configuration not stated)	0.037	-33.2	63.5	18.2	7.7	26.7*
Cc1ccc(-c2cc(C(F)F)nc(NCC3CCCO3)n2)cc1 (configuration not stated)	0.617	-13.6	.	9.5	-3.9	-0.106
COc1cc2nc3c4ccccc4n(CC#N)c3nc2cc1OC	0.812	-8.7	66.4	5.2	-35.5	-0.402
N=c1c2c(-c3ccccc3)c(-c3ccccc3)n(Cc3ccco3)c2ncn1Cc1ccco1	-0.0616	-11.1	4.4*	12.2	8.2	1.58
C[C@H](NC(=O)C1(c2ccccc2)CCN(C(=O)[C@H]2CSCN2C(=O)OC(C)(C)C)CC1)C(=O)O	-0.806	-5.4	81.0	14.4	18.9	-0.849
CCOC(=O)C(CO)(NC(C)=O)C(=O)OCC	1.32*	-1.3	94.7	17.6	35.2	-0.328
CCOC(=O)c1ncn2c1C(=O)OC2(C)C	.	10.0	112.0	3.1	12.3	.
O=C(Nc1nc2ccccc2[nH]1)c1ccccc1F	0.191	-2.8	69.3	60.7*	6.4	-0.82
CC(Sc1nnc(C2CCCCC2)n1N)C(=O)NCc1ccc2c(c1)OCO2 (configuration not stated)	0.148	-5.8	113.2	-1.9	-1.8	0.376
COc1ccc(N2CCN(C(=O)c3ccc(OCC4CCCO4)cc3)CC2)cc1 (configuration not stated)	-0.278	6.9	112.8	6.5	19.4	-0.612
O=C(Cn1nc(C(F)(F)F)c2c1CCCC2)NCc1ccco1	-1.37	2.0	169.8	6.2	-6.1	-0.0324
CCOc1ccccc1NC(=O)Cn1nnc(-c2ccc(OCC)c(OCC)c2)n1	0.125	9.8	-20.5*	-1.0	28.7	-0.912
SMILES	M1 antag	Cdc25B inh	Her2 expr inh	HEK293 NFkB inh	MKP-1 inh	M1 agonist
COc1ccc(C(C(=O)NC2CCCCC2)N2CCC3(CC2)OCCO3)cc1 (configuration not stated)	0.027	-0.6	108.9	22.8	-0.1	-0.0111
COC(=O)c1ccccc1NC(=O)CN(c1ccccc1)S(=O)(=O)N(C)C	1.92*	2.2	92.0	12.0	-5.5	1.56
CCOC(=O)C(NC(C)=O)(N1CCc2ccccc2C1)C(F)(F)F (configuration not stated)	-0.242	4.5	-17.5*	15.8	2.5	-0.332
CCOC(=O)c1c(C)[nH]c(C(=O)OC/C(O)=C(\C#N)c2nc3ccccc3[nH]2)c1C	0.911	-1.0	-3.7*	-3.1	39.8	-0.815
Cc1ccc(S(=O)(=O)Nc2ccc(Br)cc2/C=N/n2cnnc2)cc1	-0.542	13.4	77.8	9.9	33.2	1.34
COc1cc2[nH]c(=O)n(CCC(=O)N3CCN(c4cc(Cl)ccc4C)CC3)c(=O)c2cc1OC	.	.	-22.8*	14.2	.	.
Cc1ccc(S(=O)(=O)CCC(=O)c2ccc(O)cc2O)cc1	0.334	6.4	-7.3*	24.4	-8.5	-0.485
CCC(C)NC(=O)CSC1=Nc2ccccc2C2=NC(CC(=O)NCc3ccccc3)C(=O)N12 (configuration not stated)	0.448	-11.3	115.8	15.1	6.6	0.361
CC(=O)N1CCCc2cc(S(=O)(=O)NCCC3=CCCCC3)ccc21	-1.21	6.3	109.5	13.7	-4.0	-0.842
O=C(CSc1ncccn1)Nc1ccccc1	1.86*	-15.2	90.7	-0.6	4.4	1.2
COc1ccc(C(=O)CSc2nnc(CNC(=O)c3ccc(OC)c(OC)c3)n2C)cc1	-0.119	-9.6	131.8	0.8	73.6*	0.152
Cc1cc2nc(NC3=NCN(Cc4ccc5c(c4)OCO5)CN3)nc(C)c2cc1C	-5.08*	3.2	-5.8*	10.5	-1.7	0.073
CCOC(=O)N1CCC(NC(=O)CCC(=O)N2CCOc3ccc(C)cc32)CC1	3.35*	27.7	92.3	-2.7	25.8	0.275
CCn1c(N2CCN(C(=O)C34CC5CC(CC(C5)C3)C4)CC2)nc2ccccc21	-0.153	-26.3	73.8	7.7	-10.0	0.395
Cn1c(=O)c(C(=O)CSc2nncs2)c(N)n(Cc2ccccc2)c1=O	1.04	-2.2	91.9	15.9	-0.1	-1.06
Cc1c(NC(=O)c2nn(C)c(=O)c3ccccc23)c(=O)n(-c2ccccc2)n1C	0.00379	-2.0	96.2	-3.9	-2.4	-0.0484
COc1ccccc1C(=O)N1CCN(c2cccc(Cl)c2)CC1	0.142	-3.8	40.5	40.4*	2.4	-0.307
COc1ccccc1CC1(C)NC(=O)N(CC(=O)N2CC(C)OC(C)C2)C1=O (configuration not stated)	1.44	-7.6	.	18.7	7.6	-0.532
COc1ccc(OCCn2c(NC(=O)c3ccco3)nc3ccccc32)cc1	0.413	-8.5	59.4	-0.8	-1.8	-0.347
Cc1nnc(SCC(=O)c2cc(C)n(-c3ccc4c(c3)OCO4)c2C)s1	-0.153	-14.9	122.3	3.9	25.8	1.53
